Data set [1] deals with Staphylococcus aureus. Nature of the data set: Induction of morphological changes in Staphylococcus aureus ATCC 29213 assessed as cell shrinkage at 8 time of MIC for 6 hrs by scanning electron microscopy. The class given is functional, organism-based. Put shortly:
(§1)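 Mid-log cells exposed to compound for 6 h at 37 °C alongside untreated controls. Cells pelleted (3000 rpm, 15 min), washed four times in PBS, and fixed with 2.5% glutaraldehyde. Dehydrated through graded ethanol, critical-point dried and gold-coated, then imaged by SEM.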

The test system of a further data set is Klebsiella pneumoniae. The data set can be described thus: Antibacterial activity against Klebsiella pneumoniae ATCC 10031 assessed as reduction bacterial growth after 16 hrs by TECAN SPARK microplate reader analysis. The class given is functional. In short, it runs like this: (§2)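 Single colony grown overnight in 4 mL TSB at 37 °C, diluted 100-fold and grown to mid-log phase. Compounds 2-fold serially diluted in TSB and mixed 1:1 with bacteria in TSB (1 × 10^6 CFU/mL). Incubated 16 h at 37 °C, then A600 read. MIC taken as the lowest concentration giving complete growth inhibition.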

Data set [2] deals with Escherichia coli. Nature of the data set: Induction of morphological changes in Escherichia coli ATCC 25922 assessed as cellular inclusion leakage at 8 time of MIC for 6 hrs by scanning electron microscopy. Type of data set: functional, organism-based. Put shortly:
as §1

Data set [3] deals with Escherichia coli. Nature of the data set: Antibacterial activity against Escherichia coli ATCC 25922 assessed as inhibition of bacterial growth by measuring fold increase in MIC compound preincubated at 40 degree C for 1 hr followed by bacterial culture addition and measured after 16 to 18 hrs by TECAN SPARK microplate reader analysis. The class given is functional. The settings on record: time 16-18 hrs.

The subject of data set [4] is Staphylococcus aureus. The data set can be described thus: Induction of morphological changes in Staphylococcus aureus ATCC 29213 assessed as cellular inclusion leakage at 8 time of MIC for 6 hrs by scanning electron microscopy. The class given is functional, organism-based. In short, it runs like this: as §1
Data set [5] has as its system Escherichia coli. The data set can be described thus: Antibacterial activity against Escherichia coli ATCC 25922 assessed as inhibition of bacterial growth by measuring fold increase in MIC measured after 16 to 18 hrs in presence of 10% FBS by TECAN SPARK microplate reader analysis. The class given is functional. The settings on record: time 16-18 hrs. Put shortly: (§3)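 Salt/serum stability. Exponential-phase bacteria incubated 16–18 h with compound in medium supplemented with 10 mM NaCl, 10 mM KCl, 10 mM MgCl2, 10% DMEM or 10% FBS. Stability judged from the change in MIC.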

Data set [6] relates to Escherichia coli. Nature of the data set: Induction of ROS generation in Escherichia coli ATCC 25922 assessed as increase in fluorescence intensity incubated for 30 mins by DCFH-DA staining based analysis. The class given is functional, organism-based. In short, it runs like this: (§4)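 Overnight 37 °C cultures washed three times and resuspended in PBS, diluted to OD600 0.1, and mixed with DCFH-DA (5 µM). Treated with a range of compound concentrations for 30 min at 37 °C in the dark. Fluorescence read at Ex 488 / Em 530 nm.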

The test system of data set [7] is Staphylococcus aureus. The data set can be described thus: Drug resistance, ratio of MIC for Staphylococcus aureus ATCC 29213 after 25 passages to MIC for Staphylococcus aureus ATCC 29213 after initial exposure. The class given is functional. As to conditions: time 16 hrs. Put shortly:
(§5)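 Serial passage resistance selection: after each broth MIC determination, bacteria from the 1/2 MIC well were withdrawn and diluted to 1 × 10^6 CFU/mL for the next MIC measurement. Repeated for 25 passages; MIC after passage 25 compared with the initial MIC.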

Data set [8] relates to Escherichia coli. The data set can be described thus: Drug resistance, ratio of MIC for Escherichia coli ATCC 25922 after 25 passages to MIC for Escherichia coli ATCC 25922 after initial exposure. The class given is functional. Put shortly: as §5
Data set [9] deals with Staphylococcus aureus. The data set can be described thus: Induction of morphological changes in Staphylococcus aureus ATCC 29213 assessed as cell wrinkled at 8 time of MIC for 6 hrs by scanning electron microscopy. The class given is functional, organism-based. Put shortly:
as §1

Data set [10] concerns Staphylococcus aureus. The data set can be described thus: Induction of ROS generation in Staphylococcus aureus ATCC 29213 assessed as increase in fluorescence intensity incubated for 30 mins by DCFH-DA staining based analysis. The class given is functional, organism-based. Put shortly: as §4
Data set [11] relates to Escherichia coli. The data set can be described thus: Antibacterial activity against Escherichia coli ATCC 25922 assessed as inhibition of bacterial growth by measuring fold increase in MIC measured after 16 to 18 hrs in presence of NaCl by TECAN SPARK microplate reader analysis. The class given is functional. As to conditions: time 16-18 hrs. Put shortly: as §3
For data set [12], the system named is Staphylococcus aureus. Nature of the data set: Bactericidal activity against Staphylococcus aureus ATCC 29213 assessed as inhibition of bacterial growth at 1 to 4 times of MIC measured within 1 hr mins by time-kill kinetics assay relative to control. Type of data set: functional. In short, it runs like this:
(§6)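 Bacteria grown at 37 °C to mid-log phase and diluted to 1 × 10^6 CFU/mL. […] Mixtures diluted 10^2–10^4-fold and plated on TSB agar; colonies counted after 20 h at 37 °C.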

The test system of another data set is Bacillus subtilis. The data set can be described thus: Antibacterial activity against Bacillus subtilis ATCC 6633 assessed as reduction bacterial growth after 16 hrs by TECAN SPARK microplate reader analysis. Type of data set: functional. Put shortly:
as §2

Data set [13] concerns Escherichia coli. The data set can be described thus: Induction of morphological changes in Escherichia coli ATCC 25922 assessed as cell wrinkled at 8 time of MIC for 6 hrs by scanning electron microscopy. The class given is functional, organism-based. Put shortly:
as §1

Data set [14] has as its system Escherichia coli. Nature of the data set: Bactericidal activity against Escherichia coli ATCC 25922 assessed as reduction in colony forming units at 4 times of MIC measured after 60 mins by time-kill kinetics assay. The class given is functional, organism-based. In short, it runs like this: as §6
Data set [15] relates to Staphylococcus aureus. The data set can be described thus: Bactericidal activity against Staphylococcus aureus ATCC 29213 assessed as reduction in colony forming units at 1 to 4 times of MIC by time-kill kinetics assay. Type of data set: functional, organism-based. As to conditions: time 15-120 min, TDE = time-dependent effect. In short, it runs like this: as §6
For data set [16], the system named is Escherichia coli. Nature of the data set: Induction of morphological changes in Escherichia coli ATCC 25922 assessed as cell collapse at 8 time of MIC for 6 hrs by scanning electron microscopy. The class given is functional, organism-based. In short, it runs like this:
as §1

Data set [17] deals with Staphylococcus aureus. The data set can be described thus: Antibacterial activity against Staphylococcus aureus ATCC 29213 assessed as inhibition of bacterial growth by measuring fold increase in MIC compound preincubated at 40 degree C for 1 hr followed by bacterial culture addition and measured after 16 to 18 hrs by TECAN SPARK microplate reader analysis. Type of data set: functional. As to conditions: time 16-18 hrs.

Data set [18] concerns Staphylococcus aureus. The data set can be described thus: Antibacterial activity against Staphylococcus aureus ATCC 29213 assessed as reduction bacterial growth after 16 hrs by TECAN SPARK microplate reader analysis. The class given is functional. Put shortly: as §2
For data set [19], the system named is Escherichia coli. Nature of the data set: Induction of inner membrane permeabilization in Escherichia coli ATCC 25922 assessed as increase in fluorescence intensity incubated for 1 hr by propidium iodide staining based TECAN SPARK microplate reader analysis. The class given is functional, organism-based. In short, it runs like this:
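Overnight 37 °C cultures resuspended in PBS and diluted to OD600 0.1. Propidium iodide added (5 µM final) for 30 min. Treated with a range of compound concentrations for 1 h in the dark; fluorescence read at Ex 535 / Em 615 nm.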

Data set [20] is described as follows: Hemolytic activity in mouse red blood cells assessed as hemolysis incubated for 1 hr by TECAN SPARK microplate reader analysis. Type of data set: toxicity, cell-based, Erythrocyte. As to conditions: red blood cells (erythrocytes). Put shortly: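 Mouse RBCs washed three times in 1× PBS by centrifugation (3500 rpm, 10 min) and made up as a 5% v/v suspension. Incubated with 2-fold serially diluted compound in PBS for 1 h at 37 °C, then centrifuged. Supernatant diluted in PBS and A540 read. % hemolysis calculated relative to 1% Triton X-100 (100%) and PBS (0%).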

For data set [21], the system named is Staphylococcus aureus. Nature of the data set: Induction of membrane disruption in Staphylococcus aureus ATCC 29213 assessed as increase in red fluorescence at 8 times of MIC for 6 hrs by Hoechst 33342 and propidium iodide staining based confocal microscopic analysis. Type of data set: functional, organism-based.
Data set [22] relates to Staphylococcus aureus. The data set can be described thus: Antibacterial activity against Staphylococcus aureus ATCC 29213 assessed as inhibition of bacterial growth by measuring fold increase in MIC measured after 16 to 18 hrs in presence of 10% FBS by TECAN SPARK microplate reader analysis. Type of data set: functional. The settings on record: time 16-18 hrs. In short, it runs like this: as §3

≈ marks a conversion by molar mass, not a printed value. Calls of active or inactive are those of the source. A value given as a limit tells only on which side of the number the result lay.

In general, MIC refers to the smallest concentration in the dilution series that meets the test's criterion for growth inhibition. As usually defined, the HC50 is the concentration that lyses half of the red blood cells. In the case of `CCCCCCN1C(=O)[C@H](CCCCNC(=N)N)N(Cc2ccc(-c3ccc(CN4C(=O)N(CCCCCC)C(=O)[C@@H]4CCCCNC(=N)N)cc3)cc2)C1=O`, the result in the data set with Staphylococcus aureus [1], in the data set with Escherichia coli [2], with Staphylococcus aureus [4], in the data set on Staphylococcus aureus [9], with Escherichia coli [13] and in the data set on Escherichia coli [14] was Active. Besides, the outcome in the data set on Escherichia coli [16] and in the data set on Staphylococcus aureus [21] was Active. The MIC in the data set with Klebsiella pneumoniae is 7.81 µg/mL (≈ 10.1 µM); in the data set with Bacillus subtilis, 1.95 µg/mL (≈ 2.52 µM); with Staphylococcus aureus [18], 1.95 µg/mL (≈ 2.52 µM). The “fold change (FC)” value in the data set with Escherichia coli [3], in the data set on Escherichia coli [5], in the data set on Escherichia coli [11], in the data set with Staphylococcus aureus [17] and with Staphylococcus aureus [22] was 1 in each case. Further, the Activity entry in the data set on Escherichia coli [6] is “Dose-Dependent Effect”; in the data set on Staphylococcus aureus [10], “Dose-Dependent Effect”; with Staphylococcus aureus [15], “Tde”; with Escherichia coli [19], “Dose-Dependent Effect”. The Ratio entry with Staphylococcus aureus [7] and with Escherichia coli [8] was “<=4” each time. The “inhibition (INH)” value with Staphylococcus aureus [12] turned out to be 100%. Moreover, the HC50 at 1 h in [20] came to 61 µg/mL.

The record behind these values is ChEMBL document CHEMBL5576109, “Hydantoin derivative dimers as broad-spectrum antimicrobial agents against ESKAPE pathogens with enhanced killing rate and stability” (RSC Med Chem, 2024).
